Measured values from ChEMBL document CHEMBL1126073, “Synthesis of carbon-11 labeled iodinated cocaine derivatives and their distribution in baboon brain measured using positron emission tomography” (J Med Chem, 1992).

Assays:
[1] = Percentage unmetabolized in baboon plasma at 30 min after administration.; type: functional, Cercopithecidae
Method in brief: (§1)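 Arterial baboon plasma taken 1, 5, 10 and 30 min after injection of 11C tracer. 0.2 mL plasma in 1 mL acetonitrile, sonicated, centrifuged. Supernatant run on silica HPLC with acetonitrile/0.004 M (NH4)2HPO4 70/30 plus unlabelled carrier. Unchanged tracer, EME and void-volume acidic 11C measured as fractions of total. [11C]CO2 measured separately by volatilization assay. Mean of two experiments.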

[2] = Percentage of tracer or metabolite (unchanged) in baboon plasma at 1 min after injection of the compound; type: ADME, cell-free; details: cercopithecidae; method in brief: as §1
[3] = Percentage of tracer or metabolite (acid metabolites) in baboon plasma at 30 min after injection of the compound; type: ADME, cell-free; details: cercopithecidae, 0.5 h; method in brief: as §1
[4] = Percentage of tracer or metabolite (acid metabolites) in baboon plasma at 1 min after injection of the compound; type: ADME, cell-free; details: cercopithecidae; method in brief: as §1
[5] = Percentage of tracer or metabolite(EME) in baboon plasma at 1 min after injection of the compound; type: ADME, cell-free; details: cercopithecidae; method in brief: as §1
[6] = (§2) Baboon plasma free fraction.; type: ADME, cell-free; details: cercopithecidae, read-out: Free fraction
Method in brief: (§3)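 Free fraction by ultrafiltration: 11C-labelled compound added to 0.18 mL baboon plasma plus 0.02 mL 100 mM sodium phosphate pH 7.4 with 1 μg physostigmine (esterase block). Incubated 15 min at room temperature, vortexed every 5 min, centrifugal filter spun 5 min. Value = 11C concentration in ultrafiltrate / concentration in incubation mixture.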

[7] = Percentage of tracer or metabolite (acid metabolites) in baboon plasma at 10 min after injection of the compound; type: ADME, cell-free; details: cercopithecidae; method in brief: as §1
[8] = Clearance from plasma(with matabolite-corrected plasma radioactivity-time integral) at 30 min after administration.; type: ADME, cell-free; details: cercopithecidae, 0.5 h
Method in brief: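 Anaesthetised baboons given 4.7–8.4 mCi 11C tracer. Automated arterial sampling for the first 2 min, then manual sampling. Plasma total radioactivity corrected for metabolites using two-component exponential fits to the metabolite fractions. Time-radioactivity integral to 30 min by cubic spline integration.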

[9] = Percentage of tracer or metabolite (unchanged) in baboon plasma at 30 min after injection of the compound; type: ADME, cell-free; details: cercopithecidae, 0.5 h; method in brief: as §1
[10] = Percentage of tracer or metabolite(EME) in baboon plasma at 10 min after injection of the compound; type: ADME, cell-free; details: cercopithecidae; method in brief: as §1
[11] = Percentage of tracer or metabolite (acid metabolites) in baboon plasma at 5 min after injection of the compound; type: ADME, cell-free; details: cercopithecidae; method in brief: as §1
[12] = Percentage of tracer or metabolite (CO2) in baboon plasma at 1 min after injection of the compound; type: ADME; details: cercopithecidae; method in brief: as §1
[13] = Percentage of tracer or metabolite(EME) in baboon plasma at 5 min after injection of the compound; type: ADME, cell-free; details: cercopithecidae; method in brief: as §1
[14] = Percentage of tracer or metabolite (CO2) in baboon plasma at 10 min after injection of the compound; type: ADME, cell-free; details: cercopithecidae; method in brief: as §1
[15] = Percentage of tracer or metabolite (unchanged) in baboon plasma at 5 min after injection of the compound; type: ADME, cell-free; details: cercopithecidae; method in brief: as §1
[16] = Percentage of tracer or metabolite (CO2) in baboon plasma at 5 min after injection of the compound; type: ADME, cell-free; details: cercopithecidae; method in brief: as §1
[17] = Percentage of tracer or metabolite (CO2) in baboon plasma at 30 min after injection of the compound; type: ADME, cell-free; details: cercopithecidae, 0.5 h; method in brief: as §1
Monkey [18] = assay: Peak striatal uptake in baboon expressed as percentage of injected dose per mL of tissue.; type: functional, Cercopithecidae, Striatum
Method in brief: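 Adult female baboons (n = 7, 14.2–18.5 kg), ketamine 10 mg/kg i.m. induction, then oxygen/nitrous oxide/isoflurane anaesthesia. 4.7–8.4 mCi of N-11C-methyl tracer injected intravenously per PET scan. Regional time-activity curves; peak striatal radioactivity expressed as percent of injected dose per mL of tissue.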

[19] = Percentage of tracer or metabolite(EME) in baboon plasma at 30 min after injection of the compound; type: ADME, cell-free; details: cercopithecidae, 0.5 h; method in brief: as §1
[20] = Percentage of tracer or metabolite (unchanged) in baboon plasma at 10 min after injection of the compound; type: ADME, cell-free; details: cercopithecidae; method in brief: as §1
Monkey [21] = assay: as §2; type: functional, organism-based; details: Cercopithecidae; method in brief: as §3
[22] = molecular target: Sodium-dependent dopamine transporter (Rattus norvegicus, UniProt P23977); assay: Concentration inhibiting [3H]cocaine binding site to rat striatal membranes.
Method in brief: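 Rat striatal membranes prepared in ice-cold 320 mM sucrose with 10 mM NaH2PO4, pH 7.45 (1000g 3 min, then 30000g 30 min pellet). About 0.25 mg protein incubated at room temperature for 20 min with 2 nM [3H]cocaine, inhibitors 6 nM to 20 μM. Filtration through polyethylenimine-soaked glass-fibre filters, ice-cold wash, liquid scintillation counting.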

Chain of Sodium-dependent dopamine transporter (P23977 whole entry): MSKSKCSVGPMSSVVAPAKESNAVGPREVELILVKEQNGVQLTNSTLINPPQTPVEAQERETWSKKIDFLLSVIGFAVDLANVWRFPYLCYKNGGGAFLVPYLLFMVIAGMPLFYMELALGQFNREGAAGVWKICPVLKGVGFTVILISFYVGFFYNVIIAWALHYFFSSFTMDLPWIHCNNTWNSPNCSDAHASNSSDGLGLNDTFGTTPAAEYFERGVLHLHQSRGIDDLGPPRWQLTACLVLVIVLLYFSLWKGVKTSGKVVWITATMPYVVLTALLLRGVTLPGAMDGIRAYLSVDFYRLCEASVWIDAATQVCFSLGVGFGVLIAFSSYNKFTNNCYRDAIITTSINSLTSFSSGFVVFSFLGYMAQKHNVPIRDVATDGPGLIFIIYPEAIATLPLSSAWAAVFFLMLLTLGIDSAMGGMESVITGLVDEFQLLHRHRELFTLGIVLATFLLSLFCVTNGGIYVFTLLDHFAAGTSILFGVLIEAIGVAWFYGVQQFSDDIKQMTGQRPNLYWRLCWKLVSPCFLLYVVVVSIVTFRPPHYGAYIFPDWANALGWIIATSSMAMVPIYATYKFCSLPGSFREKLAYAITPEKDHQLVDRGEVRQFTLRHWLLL

Compound | Unmetabolized [1] [%] | Tracer [2] [%] | Tracer [3] [%] | Tracer [4] [%] | Tracer [5] [%] | fraction unbound [6] | Tracer [7] [%] | Plasma integral [8] [uCi min ml-1] | Tracer [9] [%] | Tracer [10] [%] | Tracer [11] [%] | Tracer [12] [%] | Tracer [13] [%] | Tracer [14] [%] | Tracer [15] [%] | Tracer [16] [%] | Tracer [17] [%] | Peak striatal uptake (Monkey [18]) | Tracer [19] [%] | Tracer [20] [%] | further results
COC(=O)C1C2CCC(C[C@@H]1OC(=O)c1ccc(I)cc1)N2C (stereo partly specified) | 22 | 90 | 71 | 0.5 | 1.5 | 0.06 | 45 | 1.8 | 22 | 2 | 17 | 1 | 2.5 | 21 | 60 | 7 | 32 | 0.04 | 2.6 | 48 | –
COC(=O)C1C2CCC(C[C@@H]1OC(=O)c1ccccc1I)N2C (stereo partly specified) | 33 | 97 | 69 | 0.02 | 0.3 | – | 52 | 6.1 | 33 | 0.2 | 15 | -7 | 0.2 | 21 | 79 | 15 | 29 | 0.01 | 0.2 | 48 | Fu (Monkey [21]): 0.003%; IC50 [22]: 350 nM
COC(=O)C1C2CCC(C[C@@H]1OC(=O)c1cccc(I)c1)N2C (stereo partly specified) | 36 | 95 | 51 | 0.4 | 0.7 | 0.016 | 35 | 2.8 | 36 | 1 | 18 | 3 | 3 | 33 | 77 | 17 | 43 | 0.03 | 4 | 60 | –
COC(=O)[C@H]1[C@@H](OC(=O)c2ccccc2)C[C@@H]2CC[C@H]1N2C [COCAINE] | 17 | 70 | 60 | 0.4 | 12 | 0.1 | 38 | 2.1 | 17 | 11 | 22 | 6 | 13 | 37 | 44 | 30 | 44 | 0.06 | 12 | 31 | –
